Calls of active or inactive are those of the source. No cut-off for these calls is given here.
Tests used:
[1] = tested on: Staphylococcus epidermidis; test: Phototoxicity against Staphylococcus epidermidis 1457 grown as biofilms assessed as log reduction in survival fraction incubated at 40 uM for 30 mins followed by irradiation with 100 J/cm'2 laser light in presence of TEDTA pretreated for 1 hr; assay type: functional
In short: (§1)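 Biofilms were pretreated with 20 mM TEDTA in PBS for 1 h. They were then given 40 μM TBO, 30 min in the dark at 37°C, and 640 nm laser at 42 mW/cm² to 100 J/cm². Colony counts were made after scraping, sonication, and plating. Controls: TEDTA+TBO without light, TEDTA alone, and untreated. Survival was compared with TBO + light without TEDTA using an unpaired two-sided t test.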

Staphylococcus aureus [2] = test: Phototoxicity against Staphylococcus aureus isolate LP grown as biofilms incubated at > 40 uM followed by irradiation with 1 to 200 J/cm2 laser light; assay type: functional, organism-based
In short: (§2)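 Biofilms were grown 16 h at 37°C in TSB + 0.25% glucose, with plasma-coated wells for S. aureus. They were then incubated with TBO (10–80 μM tested) in the dark for 30 min at 37°C and irradiated with a 640 nm diode laser, 1-cm spot, 42 mW/cm², at varied light doses. Cells were scraped, sonicated, serially diluted, and plated. Surviving fraction is CFU (TBO + light)/CFU (TBO alone). Duplicate biofilms, three experiments.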

[3] = tested on: Staphylococcus epidermidis; test: Phototoxicity against Staphylococcus epidermidis 1457 grown as biofilms assessed as dead cells incubated at 40 uM for 30 mins in dark using SYTO9 staining by confocal laser scanning microscopy; assay type: functional, organism-based
In short: (§3)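 Biofilms were grown 16 h at 37°C on glass coverslips, plasma-coated for S. aureus, and treated with 40 μM TBO for 30 min in the dark, then left dark or irradiated at 640 nm to 100 or 200 J/cm². They were stained with SYTO9/propidium iodide (1 μl of each stock per 3 ml PBS) for 15 min at 22°C in the dark and imaged by confocal microscopy. Red = membrane-damaged/dead, green = viable.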

[4] = tested on: Staphylococcus epidermidis; test: Phototoxicity against Staphylococcus epidermidis 1457 grown as biofilms assessed as appearance of large cellular aggregates surrounded by extracellular matrix incubated at 40 uM for 30 mins in dark by scanning electron microscopy; assay type: functional, organism-based
In short: (§4)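 Biofilms were grown on Thermanox coverslips in TSB, precoated with 20% human plasma for S. aureus, and incubated with 40 μM TBO for 30 min in the dark, either unirradiated or irradiated at 100 J/cm². They were washed, fixed in 2.5% glutaraldehyde/0.1 M cacodylate pH 7.2 for 1 h at 4°C, ethanol-dehydrated, critical-point dried, and gold-coated. SEM was at ×1,000.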

[5] = tested on: Staphylococcus epidermidis; test: Antimicrobial activity against Staphylococcus epidermidis 1457 grown as biofilms at 40 uM incubated in dark for 30 mins; assay type: functional, organism-based
In short: (§5)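 Biofilms grown 16 h at 37°C in polystyrene wells from overnight TSB cultures diluted in TSB + 0.25% glucose (S. epidermidis 1:200, S. aureus 1:50, S. aureus wells precoated with 20% human plasma). TBO in PBS added, kept dark 30 min at 37°C, no light. Biofilms scraped, sonicated, vortexed, and plated on TSB agar. CFU counted after 24 h at 37°C in the dark and compared with PBS-only controls.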

Staphylococcus aureus [6] = test: Antimicrobial activity against Staphylococcus aureus isolate LP grown as biofilms at 40 uM incubated in dark for 30 mins; assay type: functional, organism-based; in short: as §5
Staphylococcus aureus [7] = test: Phototoxicity against Staphylococcus aureus isolate LP grown as biofilms assessed as decrease in survival incubated at 40 uM followed by irradiation with 1 to 200J/cm2 laser light; assay type: functional, organism-based; in short: as §2
[8] = tested on: Staphylococcus epidermidis; test: Phototoxicity against Staphylococcus epidermidis 1457 grown as biofilms assessed as reduction in adherent bacterial count incubated at 40 uM for 30 mins followed by irradiation with 100 J/cm'2 laser light by scanning electron microscopy; assay type: functional, organism-based; in short: as §4
Staphylococcus aureus [9] = test: Phototoxicity against Staphylococcus aureus isolate LP grown as biofilms assessed as reduction in adherent bacterial count incubated at 40 uM for 30 mins followed by irradiation with 100 J/cm'2 laser light by scanning electron microscopy; assay type: functional, organism-based; in short: as §4
Staphylococcus aureus [10] = test: Phototoxicity against Staphylococcus aureus isolate LP grown as biofilms assessed as dead cells incubated at 40 uM for 30 mins followed by irradiation with 100 J/cm'2 laser light using SYTO9 staining by confocal laser scanning microscopy; assay type: functional, organism-based; in short: as §3
[11] = tested on: Staphylococcus epidermidis; test: Phototoxicity against Staphylococcus epidermidis 1457 grown as biofilms incubated at > 40 uM followed by irradiation with 1 to 200 J/cm2 laser light; assay type: functional, organism-based; in short: as §2
[12] = tested on: Staphylococcus epidermidis; test: Phototoxicity against Staphylococcus epidermidis 1457 grown as biofilms assessed as decrease in survival incubated at 40 uM followed by irradiation with 1 to 200 J/cm2 laser light; assay type: functional, organism-based; in short: as §2
Staphylococcus aureus [13] = test: Increase in phototoxicity against Staphylococcus aureus isolate LP grown as biofilms incubated at 40 uM for 30 mins followed by irradiation with 100 J/cm'2 laser light in presence of TEDTA pretreated for 1 hr; assay type: functional, organism-based; in short: as §1
[14] = tested on: Staphylococcus epidermidis; test: Phototoxicity against Staphylococcus epidermidis 1457 grown as biofilms assessed as dead cells incubated at 40 uM for 30 mins in dark using SYTO9 staining by confocal laser scanning microscopy in presence of TEDTA pretreated for 1 hr; assay type: functional, organism-based
In short: (§6)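 Coverslip biofilms (plasma-coated for S. aureus) were pretreated with 20 mM TEDTA for 1 h and exposed to 40 μM TBO for 30 min in the dark. They were stained with SYTO9 plus propidium iodide for 15 min at 22°C in the dark and examined by confocal laser scanning microscopy for red (dead) versus green (viable) cells.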

[15] = tested on: Staphylococcus epidermidis; test: Phototoxicity against Staphylococcus epidermidis 1457 grown as biofilms assessed as reduction in adherent bacterial count incubated at 40 uM for 30 mins followed by irradiation with 100 J/cm'2 laser light by scanning electron microscopy in presence of TEDTA pretreated for 1 hr; assay type: functional, organism-based
In short: (§7)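 Thermanox coverslip biofilms (plasma-precoated for S. aureus) were pretreated with 20 mM TEDTA for 1 h, given 40 μM TBO for 30 min in the dark, and irradiated at 100 J/cm². They were then fixed in glutaraldehyde/cacodylate, dehydrated in graded ethanol, critical-point dried, gold-coated, and imaged by SEM at ×1,000.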

Staphylococcus aureus [16] = test: Phototoxicity against Staphylococcus aureus isolate LP grown as biofilms assessed as dead cells incubated at 40 uM for 30 mins in dark using SYTO9 staining by confocal laser scanning microscopy in presence of TEDTA pretreated for 1 hr; assay type: functional, organism-based; in short: as §6
Staphylococcus aureus [17] = test: Phototoxicity against Staphylococcus aureus isolate LP grown as biofilms assessed as reduction in adherent bacterial count incubated at 40 uM for 30 mins followed by irradiation with 100 J/cm'2 laser light by scanning electron microscopy in presence of TEDTA pretreated for 1 hr; assay type: functional, organism-based; in short: as §7
Staphylococcus aureus [18] = test: Phototoxicity against Staphylococcus aureus isolate LP grown as biofilms assessed as dead cells incubated at 40 uM for 30 mins followed by irradiation with 200 J/cm'2 laser light using propidium iodide staining by confocal laser scanning microscopy; assay type: functional, organism-based; in short: as §3
[19] = tested on: Staphylococcus epidermidis; test: Phototoxicity against Staphylococcus epidermidis 1457 grown as biofilms assessed as dead cells incubated at 40 uM for 30 mins followed by irradiation with 200 J/cm'2 laser light using propidium iodide staining by confocal laser scanning microscopy; assay type: functional, organism-based; in short: as §3
Staphylococcus aureus [20] = test: Phototoxicity against Staphylococcus aureus isolate LP grown as biofilms assessed as dead cells incubated at 40 uM for 30 mins in dark using SYTO9 staining by confocal laser scanning microscopy; assay type: functional, organism-based; in short: as §3
[21] = tested on: Staphylococcus epidermidis; test: Phototoxicity against Staphylococcus epidermidis 1457 grown as biofilms assessed as dead cells incubated at 40 uM for 30 mins followed by irradiation with 100 J/cm'2 laser light using SYTO9 staining by confocal laser scanning microscopy; assay type: functional, organism-based; in short: as §3
Staphylococcus aureus [22] = test: Phototoxicity against Staphylococcus aureus isolate LP grown as biofilms assessed as appearance of large cellular aggregates surrounded by extracellular matrix incubated at 40 uM for 30 mins in dark by scanning electron microscopy; assay type: functional, organism-based; in short: as §4
[23] = Ratio of phototoxicity against Staphylococcus aureus isolate LP grown as biofilms to phototoxicity against Staphylococcus epidermidis 1457; assay type: functional
In short: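 Cell survival for each species was derived as CFU (TBO + light)/CFU (TBO alone) after biofilms were incubated with 40 μM TBO for 30 min in the dark and irradiated with a 640 nm diode laser at 42 mW/cm², compared at 25 J/cm². Unpaired two-sided t test.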

Q: With `Cc1cc2nc3ccc(N(C)C)cc3[s+]c2cc1N.[Cl-]` [TOLONIUM CHLORIDE] as the molecule, how does the Activity [1] read?
A: The Activity was 1.

Q: And the Activity (Staphylococcus aureus [2])?
A: Its Activity is “Active”.

Q: What about the Activity [3] of the same molecule?
A: The Activity was “inactive”.

Q: And the Activity [4]?
A: The Activity was “Active”.

Q: And the Activity [5]?
A: The Activity was “inactive”.

Q: And the Activity (Staphylococcus aureus [6])?
A: Its Activity is “inactive”.

Q: What about the Activity (Staphylococcus aureus [7]) of the same molecule?
A: The Activity was “Active”.

Q: And the Activity [8]?
A: Its Activity is “Active”.

Q: What about the Activity (Staphylococcus aureus [9]) of the same molecule?
A: The Activity was “Active”.

Q: What about the Activity (Staphylococcus aureus [10]) of the same molecule?
A: Its Activity is “inactive”.

Q: What about the Activity [11] of the same molecule?
A: The Activity was “Active”.

Q: And the Activity [12]?
A: The Activity was “Active”.

Q: And the Activity (Staphylococcus aureus [13])?
A: Its Activity is “inactive”.

Q: And the Activity [14]?
A: The Activity was “Active”.

Q: What about the Activity [15] of the same molecule?
A: The Activity was “Active”.

Q: And the Activity (Staphylococcus aureus [16])?
A: The Activity was “Active”.

Q: And the Activity (Staphylococcus aureus [17])?
A: The Activity was “Active”.

Q: What about the Activity (Staphylococcus aureus [18]) of the same molecule?
A: The Activity was “Active”.

Q: What about the Activity [19] of the same molecule?
A: Its Activity is “Active”.

Q: And the Activity (Staphylococcus aureus [20])?
A: Its Activity is “inactive”.

Q: And the Activity [21]?
A: Its Activity is “inactive”.

Q: And the Activity (Staphylococcus aureus [22])?
A: The Activity was “Active”.

Q: What about the Ratio [23] of the same molecule?
A: Its Ratio is 10.

From ChEMBL document CHEMBL1152464, “Toluidine blue-mediated photodynamic effects on staphylococcal biofilms” (2008)
